Source: ChEMBL document CHEMBL1146490, “New diterpenoids from Viburnum awabuki” (2004)
Values after ≈ are worked out from the molar mass of the structure shown.

What was measured:
Type in all cases: functional
Settings in all cases: read-out: ED50 (the source's name)
P388 = assay: Cytotoxicity against mouse P388 cells
Procedure, shortened: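 P-388 is a mouse lymphocytic leukemia line, supplied by J. M. Pezzuto (Purdue University), grown in culture and tested by the same previously described cytotoxicity procedure.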

A549 = assay: Cytotoxicity against human A549 cells
Procedure, shortened: (§1)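 Standard cytotoxicity procedure from earlier work. A549 is a human lung adenocarcinoma line and HT-29 a human colon adenocarcinoma line, both grown as cell cultures. Potency is given as ED50 in µg/mL.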

HT-29 = assay: Cytotoxicity against human HT-29 cells; procedure, shortened: as §1

SMILES | EC50 (P388) [µg/mL] | EC50 (A549) [µg/mL] | EC50 (HT-29) [µg/mL]
CC(C)=CC(=O)O[C@@H]1/C=C/[C@@](C)(C/C=C/C(C)(C)O)C/C=C(/CO)CC[C@@H]2O[C@]21C [VIBSANIN P] | 2.25 (≈ 5.38 µM) | 4.62 (≈ 11 µM) | 9.97 (≈ 23.8 µM)
COC(C)(C)/C=C/C[C@]1(C)/C=C/[C@@H](OC(=O)C=C(C)C)[C@]2(C)O[C@H]2CC/C(CO)=C\C1 [VIBSANIN Q] | < 10 | – | –
C=C(C)/C=C/C[C@]1(C)/C=C/[C@@H](OC(=O)C=C(C)C)[C@]2(C)O[C@H]2CC/C(CO)=C\C1 [VIBSANIN R] | < 10 | – | –
C=C(C)C(O)CC[C@]1(C)/C=C/[C@@H](OC(=O)C=C(C)C)[C@]2(C)O[C@H]2CC/C(CO)=C\C1 (some centres not stated) [VIBSANIN S] | < 10 | – | –
CC(C)=CC(=O)O[C@@H]1/C=C/[C@@](C)(C/C=C/C(C)(C)O)C/C=C(/C=O)CC[C@@H]2O[C@]21C [VIBSANIN T] | < 10 | – | –
CC(C)=CC(=O)O[C@@H]1/C=C/[C@@](C)(CCC(O)C(C)(C)O)C/C=C(/CO)C(=O)/C=C/[C@@]1(C)O (some centres not stated) [VIBSANIN U] | < 10 | – | –
C=C(C)C(O)CC[C@]1(C)/C=C/C[C@]2(C)O[C@H]2CC/C(C=O)=C\C1 (some centres not stated) [VIBSANIN V] | < 10 | – | –
CC(=O)C[C@@H]1C(=O)C(CO)=CC[C@](C)(CCC(O)C(C)(C)O)[C@H]1/C=C/OC(=O)C=C(C)C (some centres not stated) [VIBSANIN W] | 2.18 (≈ 4.84 µM) | 5.6 (≈ 12.4 µM) | 8.15 (≈ 18.1 µM)
